From PubChem
Rows were chosen to be rich in hits. Some 1.5% of all compounds tested hit in one or more screens of this group.
SUMO Mot1 rescue = inhibitors of SUMOylation pathway: yeast Mot1-301 growth rescue | AID 2716 | 320,000 compounds, 1% hits | S. cerevisiae Mot1-301 growth rescue, ATP luminescence, 38.5C; percent above DMSO median, 100 means doubled | growth rescue, % at 18.8 µM;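 active = every valid replicate shows activation above 250% relative to neutral control wells; inactive = the rest, any valid replicate at or below 250%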;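 note: OY570 slx delta 5 strain wells were the positive control but not used for scaling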
Cneo AK release = Cryptococcus neoformans lysis via adenylate kinase release. lysis activity, % at 15 µM. C. neoformans lysis, adenylate kinase release luminescence, 4 h; normalised: neutral wells 0, clomiphene wells 100. 360,000 compounds, 0.2% hits. AID 651654;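 active = mean lysis activity across replicates of at least 80%, whatever share of replicates individually reach that level; inactive = mean lysis activity below 80%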
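Assay system: Cryptococcus neoformans yeast cells / Dosing: single-point compound dose / Timing: 4 h at 37 °C static, read 1 h later / Measured by: luminescence of released adenylate kinase using an AK detection reagent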
C2C12 statin = suppression of simvastatin myotoxicity; rescue of ATP level, % at 7.49 µM; AID 602340; 330,000 compounds, 0.78% hits; C2C12 myotubes + simvastatin, ATP luminescence, 48 h; scaled: DMSO 0, geranylgeraniol control 100;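 active = mean ATP rescue above about 67%, or every replicate alone reaching that limit, limit read from the data, passing the limit was not always enough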;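 note: myotubes were challenged with 10 µM simvastatin during compound exposure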
* hit, by the source's call; . = no result shown; ! = a repeat was not active.

SMILES	SUMO Mot1 rescue	Cneo AK release	C2C12 statin
CCCN(C)C[C@@H]1Oc2cc(C#CC3CCCC3)ccc2S(=O)(=O)N([C@@H](C)CO)C[C@@H]1C	.	14	-25
COc1ccccc1/C=C/C(=O)Nc1ccc(S(=O)(=O)Nc2cc(C)nc(C)n2)cc1	351*	-1	-34
C[C@H](CO)N1C[C@H](C)[C@H](CN(C)C(=O)Nc2cccc3ccccc23)Oc2ccc(NC(=O)Nc3ccccc3)cc2C1=O	.	101*	7
CCCn1c(SC(C)C(=O)NCC2CCCO2)nc2sc3c(c2c1=O)CCC3 (centres undefined)	172	.	.
COc1ccc(CN(C)C[C@H]2Oc3ccc(NC(=O)Nc4ccc(F)cc4)cc3CC(=O)N([C@@H](C)CO)C[C@@H]2C)cc1	.	102*	18
CCOc1ccc(C(=O)C(CN2CCOCC2)c2ccccc2)cc1 (centres undefined)	287*	-4	92*
COC(=O)c1ccc(-c2cc(CC3(C(=O)OC)CCN(C(=O)OC(C)(C)C)CC3)on2)cc1	-11	0	7
C[C@@H]1CCCCO[C@@H](CN(C)C(=O)c2ccccc2)[C@@H](C)CN([C@@H](C)CO)C(=O)c2cc(NC(=O)Nc3ccccc3)ccc2O1	.	0	.
C[C@H]1CCCCO[C@H](CN(C)C(=O)Cc2ccccc2)[C@@H](C)CN([C@@H](C)CO)C(=O)c2cc(NC(=O)C3CCCCC3)ccc2O1	.	-2	.
CCn1cc([N+](=O)[O-])c(C(=O)N2N=C(c3cccc4ccccc34)CC2c2ccccc2O)n1 (centres undefined)	-21	-1	80*
CCOc1ccc(NS(=O)(=O)c2ccc(N)cc2)cc1	5	1	.
COc1cccc(CNC(=O)CSc2nnc3c(n2)[nH]c2ccc(F)cc23)c1	36	-3	-39
CC(c1nc2ccccc2c(=O)[nH]1)N1CCN(C)CC1 (centres undefined)	8	0	117*
COCc1cn(CC[C@H]2CC[C@@H](NC(=O)Nc3ccc(Cl)cc3)[C@@H](CO)O2)nn1	.	-2	-4
O=C(O)CN1C2=NCCCN2c2ccccc21	0	.	.
CCOC(=O)N1CCC(NC(=O)CCC(=O)N2CCOc3ccccc32)CC1	.	.	123*
C[C@@H]1CN([C@H](C)CO)C(=O)Cc2cc(NC(=O)Cc3ccccc3)ccc2O[C@H]1CN(C)S(=O)(=O)c1ccc(F)cc1	.	0	19
CO[C@@H]1CN(C)C(=O)c2cc(NC(C)=O)ccc2OC[C@H](C)N(C(=O)c2ccccn2)C[C@@H]1C	.	0	4
COc1cc2cc(CN(C(=O)NC3CCCCC3)C3CCCC3)c(=O)[nH]c2cc1OC	-9	.	4
CCc1ccc(OCC(=O)NNC(=O)c2cc3ccccc3o2)cc1	-3	2	81*
COc1ccc(NC(=O)Nc2cccc3c2O[C@@H](CN(C)C(=O)Nc2cccc4ccccc24)[C@@H](C)CN([C@@H](C)CO)C3=O)cc1	.	-3	31
Cc1nn2c3ccccc3n(C)c2nc1=O	-15	1	.
CCC(=O)N1C[C@@H](C)[C@H](OC)CN(C)C(=O)c2ccc(NC(=O)C3CCOCC3)cc2OC[C@H]1C	.	40	3
CNC[C@@H]1Oc2cc(Br)ccc2S(=O)(=O)N([C@H](C)CO)C[C@H]1C	.	100*!	-2
Cc1ccc(S(=O)(=O)Nc2ccc3c(c2)CC(=O)N([C@@H](C)CO)C[C@H](C)[C@H](CN(C)Cc2ccc(-c4ccccc4)cc2)O3)cc1	.	1	16
SMILES	SUMO Mot1 rescue	Cneo AK release	C2C12 statin
O=C(Nc1ccc(F)cc1)N[C@@H]1C=C[C@H](CC(=O)N2CCCCC2)O[C@@H]1CO	.	-5	10
COc1cccc(S(=O)(=O)N(C)C[C@H]2OCc3ccccc3-c3c(n(C)c4ccccc34)C(=O)N([C@H](C)CO)C[C@H]2C)c1	.	-2	80*
O=C(CCc1ccccc1)Nc1cccnc1	159	-1	4
COc1ccccc1CNC(=O)C[C@@H]1C[C@H]2c3cc(NC(=O)CC4CC4)ccc3O[C@H]2[C@@H](CO)O1	.	-1	9
O=C(Cn1cncn1)c1ccccc1Br	357*	1	0
CC1=NN(c2nc(-c3ccc(C)cc3)cs2)C(=O)C1N=Nc1ccc2ccccc2c1 (centres undefined)	308	.	.
C[C@@H]1CN([C@H](C)CO)C(=O)c2cccc(NC(=O)c3ccc(-c4nccs4)cc3)c2O[C@@H]1CN(C)C(=O)Nc1ccc(F)cc1	.	-6	87*
COc1ccc(-c2n[nH]c(C)c2-c2cc(OC)ccc2O)cc1	-6	-1	134*
CCOC(=O)CN(C)C(=O)CCc1nnc(-c2ccsc2)o1	611*	3	-7
CC(=O)c1c(C)[nH]c(C(=O)CSc2nnc(C3CCCCC3)n2N)c1C	2	1	122*
CNC[C@@H]1Oc2ncc(C#CC3(O)CCCC3)cc2C(=O)N([C@@H](C)CO)C[C@H]1C	.	4	19
Cc1ccccc1S(=O)(=O)NCC[C@H]1CC[C@H](NC(=O)C2CCCCC2)[C@@H](CO)O1	.	9	8
C[C@@H]1CCCCO[C@H](CN(C)C(=O)Nc2ccc(F)cc2)[C@H](C)CN([C@@H](C)CO)C(=O)c2cc(NS(=O)(=O)c3ccccc3)ccc2O1	.	-6	.
CO[C@H]1CN(C)C(=O)c2ccc(NC(=O)C3CC3)cc2OC[C@@H](C)N(Cc2ccccc2)C[C@@H]1C	.	-5	13
CCOc1ccccc1NC(=O)C1COc2ccccc2O1 (centres undefined)	-4	1	-4
CO[C@@H]1CN(C)C(=O)c2ccc(NC(C)=O)cc2OC[C@@H](C)N(Cc2cccnc2)C[C@@H]1C	.	.	10
[N-]=[N+]=CC(=O)C(O)(c1ccccc1)C(Cl)c1ccccc1 (centres undefined)	301*	-1	.
CCCC#Cc1cnc2c(c1)C(=O)N([C@H](C)CO)C[C@H](C)[C@@H](CN(C)C(=O)Nc1ccc(OC)cc1)O2	.	1	38
C[C@@H]1CN([C@H](C)CO)C(=O)c2cc(/C=C/c3ccccc3)cnc2O[C@@H]1CN(C)C(=O)NC1CCCCC1	.	-16	-13
CCCC(=O)Nc1ccc2c(c1)C(=O)N(C)[C@H]1CC[C@@H](CC(=O)NCc3ccccc3F)O[C@H]1CO2	.	-4	-15
COc1ccc(NC(=O)C2CCN(S(C)(=O)=O)CC2)cc1Cl	325*	.	7
Cc1ccccc1S(=O)(=O)N1CC[C@@H]2[C@H](CO)Nc3ccc(-c4cccc(F)c4)cc3[C@@H]21	.	-1	-1
O=S(=O)(c1ccc(F)cc1)N1C[C@H]2[C@@H](c3ccccc31)[C@@H](CO)N2Cc1ccccc1Cl	.	6	33
COC(=O)C[C@@H]1CC[C@@H]2[C@@H](COc3ccc(NC(=O)c4ccc(F)c(F)c4)cc3C(=O)N2C)O1	.	3	2
COc1ccc(-c2ccc3c(c2)[C@@H]2[C@@H](CCN2S(=O)(=O)c2ccccc2F)[C@H](CO)N3C)cc1	.	0	-16
